One data set relates to ZR-75-1. The data set is described as follows: Induction of apoptosis in human ZR-75-1 cells assessed as accumulation of cells with sub-G0-G1 DNA content at 1 uM incubated for 48 hrs in presence of docetaxel by flow cytometric analysis. The format is functional, cell-based. On the technique in general: In flow cytometry, cells or beads pass a laser one at a time.
The subject of a further data set is UAC812. Briefly: Induction of apoptosis in UAC812 (unknown origin) cells assessed as accumulation of cells with sub-G0-G1 DNA content at 1 uM incubated for 48 hrs in presence of docetaxel by flow cytometric analysis. It counts as functional, cell-based.
Another data set deals with MX1. Briefly: Induction of apoptosis in human MX1 cells assessed as accumulation of cells with sub-G0-G1 DNA content at 1 uM incubated for 48 hrs in presence of docetaxel by flow cytometric analysis. It counts as functional, cell-based.
The next data set concerns MDA-MB-436. Briefly: Antagonistic antiproliferative activity against human MDA-MB-436 cells assessed as reduction in cell viability by measuring bliss sum score incubated for 72 hrs in presence of docetaxel by CellTiter-Glo cell vaibility assay. It counts as functional. (In general: ATP-based viability assays read luminescence as a measure of living cells.)
Another data set concerns SK-MES-1. The data set is described as follows: Synergistic antiproliferative activity against human SK-MES-1 cells assessed as reduction in cell viability by measuring bliss sum score incubated for 72 hrs in presence of docetaxel by CellTiter-Glo cell vaibility assay. It counts as functional.
The next data set concerns HCC1806. The data set is described as follows: Synergistic antiproliferative activity against human HCC1806 cells assessed as reduction in cell viability by measuring bliss sum score incubated for 72 hrs in presence of docetaxel by CellTiter-Glo cell vaibility assay. The format is functional.
The test system of data set [1] is NCI-H1650. Briefly: Synergistic antiproliferative activity against human NCI-H1650 cells assessed as reduction in cell viability by measuring bliss sum score incubated for 72 hrs in presence of docetaxel by CellTiter-Glo cell vaibility assay. It counts as functional.
In another data set the test system is NCI-H1975. Briefly: Synergistic antiproliferative activity against human NCI-H1975 cells assessed as reduction in cell viability by measuring bliss sum score incubated for 72 hrs in presence of docetaxel by CellTiter-Glo cell vaibility assay. The format is functional.
The next data set has as its system MDA-MB-361. Briefly: Synergistic antiproliferative activity against human MDA-MB-361 cells assessed as reduction in cell viability by measuring bliss sum score incubated for 72 hrs in presence of docetaxel by CellTiter-Glo cell vaibility assay. The format is functional.
The next data set concerns OVCAR-3. The data set is described as follows: Synergistic antiproliferative activity against human OVCAR-3 cells assessed as reduction in cell viability by measuring bliss sum score incubated for 72 hrs in presence of docetaxel by CellTiter-Glo cell vaibility assay. It counts as functional.
The subject of the next data set is NCI-H1703. Briefly: Synergistic antiproliferative activity against human NCI-H1703 cells assessed as reduction in cell viability by measuring bliss sum score incubated for 72 hrs in presence of docetaxel by CellTiter-Glo cell vaibility assay. The format is functional.
The next data set relates to BT-549. The data set is described as follows: Synergistic antiproliferative activity against human BT-549 cells assessed as reduction in cell viability by measuring bliss sum score incubated for 72 hrs in presence of docetaxel by CellTiter-Glo cell vaibility assay. It counts as functional.
The test system of data set [2] is NCI-H358. The data set is described as follows: Antitumor activity against human NCI-H358 cells xenografted in po dosed SCID mouse assessed as maximum tumor growth inhibition relative to control. It counts as functional.
The next data set has as its system EBC-1. The data set is described as follows: Synergistic antitumor activity against human EBC-1 cells xenografted in po dosed SCID-bg mouse assessed as maximum tumor growth inhibition in presence of docetaxel relative to control. It counts as functional. Summed up:
(§1)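 Xenografts dosed with oral inhibitor plus intravenous docetaxel. TGImax = 100(1 − Tv/Cv), from mean treated and control tumor volumes; TGD = 100(T/C − 1), from median times to reach 1 cm3. Group size 5 mice (NCI-H747, A549-FP3, EBC-1, OVCAR-5), 8 (NCI-H358), 10 (NCI-H1650).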

Data set [3] has as its system NCI-H1650. Briefly: Antitumor activity against human NCI-H1650 cells xenografted in SCID-bg mouse assessed as tumor growth delay at 25 mg/kg, po administered daily for 14 days relative to control. The format is functional. The conditions noted are these: time 14 day. The essentials:
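NCI-H1650 NSCLC xenografts, ten mice per group. Arms: vehicle; docetaxel iv once at 7.5 mg/kg; oral agent daily for 14 days at 25 mg/kg; and the two combined. TGImax = 100(1 − Tv/Cv) from mean volumes. TGD = 100(T/C − 1) from median times to reach 1 cm3.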
In general terms: In xenograft studies the graft and the host belong to different species.

The test system of data set [4] is MOLT-4. The data set is described as follows: Induction of apoptosis in human MOLT-4 cells assessed as cytochrome C release from mitochondria upto 500 nM incubated for 4 hrs by immunoblot analysis. The format is functional, cell-based. Summed up:
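Molt-4 cells were treated for 4 h with increasing concentrations. Cytochrome c in the mitochondrial and cytosolic fractions was determined by immunoblotting.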

Data set [5] concerns NCI-H747. Briefly: Synergistic antitumor activity against human NCI-H747 cells xenografted in po dosed SCID-bg mouse assessed as maximum tumor growth inhibition in presence of docetaxel relative to control. It counts as functional. Summed up:
as §1

Data set [6] has as its system NCI-H358. Briefly: Synergistic antitumor activity against human NCI-H358 cells xenografted in po dosed SCID mouse assessed as maximum tumor growth inhibition in presence of docetaxel relative to control. The format is functional. The essentials: as §1
Data set [7] is described as follows: Toxicity in po dosed SCID mouse assessed as tolerance. The format is organism-based. As to conditions: in vivo.
A short description of data set [8]: Toxicity in Sprague-Dawley rat assessed as inhibition of granulopoiesis by measuring reduction in neutrophil count at 7 mg/kg, po administered daily for 5 days measured on day 6 by microscopic analysis relative to control. The conditions noted are these: in vivo, 144 h, time 6 day. It counts as organism-based. The essentials: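 Male Sprague-Dawley rats, n = 10 per group: docetaxel 5 mg/kg i.v. once, or oral inhibitor daily for 5 days (30, 50 or 7 mg/kg depending on agent), alone or combined with docetaxel, against vehicles. Total neutrophil and platelet counts in blood collected on day 6; Tukey-Kramer test versus vehicle.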

The nature of data set [9]: Toxicity in po dosed SCID mouse assessed as body weight loss in presence of docetaxel relative to control. It counts as organism-based. The conditions noted are these: in vivo.
The test system of data set [10] is NCI-H358. Briefly: Antitumor activity against human NCI-H358 cells xenografted in po dosed SCID mouse assessed as tumor growth delay relative to control. It counts as functional. The essentials: (§2)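 Tumor volume-based endpoints. TGD = 100(T/C − 1), where T and C are the median times for the treated and control groups to reach 1 cm3. Groups were five mice for NCI-H747 and OVCAR-5 and eight for NCI-H358. Docetaxel was given intravenously and the test agent orally.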

For the next data set, the system named is OVCAR-5. Briefly: Antitumor activity against human OVCAR-5 xenografted in po dosed SCID mouse assessed as tumor growth delay relative to control. The format is functional. The essentials:
as §2

Data set [11] relates to NCI-H747. Briefly: Synergistic antitumor activity against human NCI-H747 cells xenografted in po dosed SCID-bg mouse assessed as tumor growth delay in presence of docetaxel relative to control. It counts as functional. Summed up: as §1
The subject of data set [12] is MOLT-4. The data set is described as follows: Induction of apoptosis in human MOLT-4 cells assessed as increase in annexin V positive cells upto 500 nM incubated for 24 hrs by Annexin V staining based analysis. The format is functional, cell-based. The essentials: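 Molt-4 cells were preincubated for 1 h with or without Z-VAD-fmk (75 μM), then treated for 24 h with increasing concentrations. Phosphatidylserine exposure was measured by annexin V staining. Values are the mean of triplicate experiments ± SD.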

The subject of data set [13] is NCI-H358. Briefly: Synergistic antitumor activity against human NCI-H358 cells xenografted in po dosed SCID mouse assessed as tumor growth delay in presence of docetaxel relative to control. The format is functional. Summed up: as §1

Active and inactive are the calls of the source. The calls are words filed in the database; no cut-off is given here.

On to `CC1(C)CCC(c2ccc(Cl)cc2)=C(CN2CCN(c3ccc(C(=O)NS(=O)(=O)c4ccc(N[C@H](CCN5CCOCC5)CSc5ccccc5)c(S(=O)(=O)C(F)(F)F)c4)cc3)CC2)C1` [NAVITOCLAX], for which the outcome in the data set with ZR-75-1, in the data set with UAC812 and with MX1 was Active.

With `CN(C)CC#Cc1ccc(OCCCc2sc(N3CCc4cccc(C(=O)Nc5nc6ccccc6s5)c4C3)nc2C(=O)O)c(F)c1` [A-1155463], the Activity_index in the data set with MDA-MB-436 is reported as -96; in the data set on SK-MES-1, 152; with HCC1806, 224; in the data set with NCI-H1650 [1], 312; in the data set on NCI-H1975 it was 6; in the data set with MDA-MB-361 it was 110. The Activity_index was determined as 683 in the data set with OVCAR-3, 29 with NCI-H1703 and 117 in the data set with BT-549.

In the case of `Cc1c(-c2ccc(N3CCc4cccc(C(=O)Nc5nc6ccccc6s5)c4C3)nc2C(=O)O)cnn1CC12CC3CC(CC(C3)C1)C2`, the TGI in the data set with NCI-H358 [2] is 62%; in the data set with EBC-1 it was 88%; in the data set with NCI-H747 [5], 84%; with NCI-H358 [6] it was 91%. Moreover, the Activity is 33% in the data set with NCI-H1650 [3]; “Non-Toxic” in data set [7]; “Non-Toxic” in data set [8]; less than 9% in [9]; 80% in the data set on NCI-H358 [10]; 54% in the data set with OVCAR-5. Moreover, the Activity amounted to 167% in the data set with NCI-H747 [11] and 233% with NCI-H358 [13]. The result in the data set on MOLT-4 [4] and with MOLT-4 [12] was Active.

One may read the TGI as how far tumour growth fell short of that in controls.

For the origin of these results see ChEMBL document CHEMBL5705901, “Exploiting selective BCL-2 family inhibitors to dissect cell survival dependencies and define improved strategies for cancer therapy” (Sci Transl Med, 2015).
